Test results reported in ChEMBL document CHEMBL6071149, “Synthesis and photo-induced anticancer activity of new 2-phenylethenyl-1H-benzo[e]indole dyes” (Eur J Med Chem, 2024).
Activity calls are given as the source filed them. No cut-off for these calls is given here.

Legend:
ARN-8 cell = test: Induction of apoptosis in human ARN-8 cells-derived from human A375 cells assessed as increase in cleaved BAX level upto 4 uM pretreated for 4 hrs followed by light irradiation of 10 J/cm2 at 414 nm measured after 20 hrs by Western blot analysis; assay type: functional, cell-based; settings: time 24.0 hrs
How it was run: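 Compound exposure 4 h, then 414 nm irradiation, then 20 h further incubation. Lysates made in RIPA buffer, separated by SDS-PAGE and blotted to nitrocellulose. Primary antibodies in TBS with 4 % BSA and 0.1 % Tween 20, incubated overnight. Peroxidase secondary antibody with chemiluminescent detection. GAPDH served as loading control.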

[1] = Induction of singlet oxygen generation in aqueous solution at 5 uM at light irradiation of 10 J/cm2; assay type: functional
How it was run: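 Water solutions of compound mixed with SOSG, DHR123 or HPF probe, each at a final 5 µM, without cells or medium. Irradiated with blue light at 10 J/cm² and fluorescence read immediately at 490/525 nm.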

COc1ccc(/C=C/C2=Nc3ccc4ccccc4c3C2(C)C)cc1[N+](=O)[O-]
Activity (ARN-8 cell): Active
Activity [1]: inactive
